Measurements taken from PubChem BioAssay AID651929 (Vanderbilt Specialized Chemistry Center, 2012).
Activity calls are given as the source filed them. The rule behind the calls is not given here.

Molecular target: Muscarinic acetylcholine receptor M2 (Rattus norvegicus) (UniProt P10980)
Assay: M2 receptor potentiation by M5-directed compounds, selectivity assay for M5 PAM discovery project, CHO cells, rat M2, calcium flux (AID 651929)
Method in brief: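 System: CHO-K1 cells expressing M2 receptor coupled to Gqi5 chimera / Detection: intracellular calcium response / Reagent: acetylcholine at EC20 (submaximal) concentration / Incubation: 1.5 min compound pretreatment, 50 s acetylcholine stimulation, 25 °C / Measure: calcium signal normalized to baseline, then % maximal acetylcholine response / Medium: pH 7.4 buffer containing probenecid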

Muscarinic acetylcholine receptor M2 (Rattus norvegicus), sequence (P10980 whole entry, looked up): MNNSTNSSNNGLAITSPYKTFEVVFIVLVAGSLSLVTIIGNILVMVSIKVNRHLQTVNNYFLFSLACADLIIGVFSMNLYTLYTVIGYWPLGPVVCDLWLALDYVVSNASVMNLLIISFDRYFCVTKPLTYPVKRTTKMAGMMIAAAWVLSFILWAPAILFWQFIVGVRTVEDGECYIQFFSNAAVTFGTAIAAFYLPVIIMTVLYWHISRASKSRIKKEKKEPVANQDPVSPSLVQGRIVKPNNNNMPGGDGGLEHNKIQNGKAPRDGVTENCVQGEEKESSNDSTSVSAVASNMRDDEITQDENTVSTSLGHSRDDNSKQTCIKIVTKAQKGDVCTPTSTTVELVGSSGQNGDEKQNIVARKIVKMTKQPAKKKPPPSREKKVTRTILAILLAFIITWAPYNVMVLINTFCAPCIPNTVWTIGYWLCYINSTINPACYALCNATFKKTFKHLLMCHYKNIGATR

## O=C1C(=O)N(CCOc2ccccc2)c2ccc(OC(F)(F)F)cc21
  outcome: inactive
